Test results published in BindingDB's records for doi:10.1016/j.ejmech.2013.06.039 (University of Salerno, 2013).

Assays:
[1] = biological target: T1, Polyunsaturated fatty acid 5-lipoxygenase (Homo sapiens, UniProt P09917); experiment: Inhibition of 5-LO in human PMNL using arachidonic acid as substrate preincubated for 15 mins
T1 sequence (P09917 whole entry): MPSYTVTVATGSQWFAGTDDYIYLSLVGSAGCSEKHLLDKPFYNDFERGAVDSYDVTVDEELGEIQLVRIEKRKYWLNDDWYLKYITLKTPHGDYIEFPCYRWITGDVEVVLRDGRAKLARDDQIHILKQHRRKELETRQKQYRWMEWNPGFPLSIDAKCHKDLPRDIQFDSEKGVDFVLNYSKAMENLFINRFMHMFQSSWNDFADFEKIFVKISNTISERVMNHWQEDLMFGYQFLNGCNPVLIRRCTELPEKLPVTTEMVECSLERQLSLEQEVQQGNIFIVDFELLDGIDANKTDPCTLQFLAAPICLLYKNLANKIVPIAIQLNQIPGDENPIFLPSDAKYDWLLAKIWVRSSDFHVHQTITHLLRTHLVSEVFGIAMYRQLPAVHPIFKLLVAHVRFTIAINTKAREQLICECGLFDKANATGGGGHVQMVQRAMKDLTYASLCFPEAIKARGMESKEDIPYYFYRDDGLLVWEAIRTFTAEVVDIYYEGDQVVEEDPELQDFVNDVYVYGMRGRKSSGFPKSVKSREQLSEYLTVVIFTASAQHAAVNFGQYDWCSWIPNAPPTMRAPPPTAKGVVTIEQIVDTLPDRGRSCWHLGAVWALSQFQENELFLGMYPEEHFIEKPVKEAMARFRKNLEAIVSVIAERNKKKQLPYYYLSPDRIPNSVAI
Outline: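 PMNL were isolated from buffy coats by dextran sedimentation, Nycoprep centrifugation and hypotonic lysis of erythrocytes, then resuspended in PBS pH 7.4 with 1 mg/mL glucose and 1 mM CaCl₂. Cells were pre-incubated with compound for 15 min at 37 °C, then stimulated with A23187 plus AA for 10 min at 37 °C. 15-LO comes from eosinophils and 12-LO from adhering platelets in the preparation. After methanol/HCl stop and PGB₁ addition, metabolites were extracted and quantified by HPLC. Mean ± S.E.M., n = 3–4.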

[2] = biological target: T1, Polyunsaturated fatty acid 5-lipoxygenase; experiment: Inhibition of human recombinant 5-LO expressed in Escherichia coli BL21 using arachidonic acid as substrate after 10 mins
Outline: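 Purified 5-LO was diluted in PBS/EDTA and pre-incubated with compound for 5–10 min at 4 °C, then pre-warmed for 30 s at 37 °C. The reaction was started with 2 mM CaCl₂ plus AA, run 10 min at 37 °C and stopped with ice-cold methanol. Products were analysed by HPLC.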

Row | IC50 [1] | IC50 [2] | Structure (SMILES)
1 | > 10 µM | > 10 µM | O=C1C=C(Cc2ccccc2)C(=O)CC1=O
2 | > 10 µM | > 10 µM | COC1=CC(=O)C(=O)C(Cc2ccccc2)C1=O (stereo not drawn)
3 | > 10 µM | > 10 µM | O=C1CC(=O)C(=O)C(CC2CCCCC2)C1=O
4 | > 10 µM | > 10 µM | COC1=CC(=O)C(=O)C(Cc2ccc3ccccc3c2)C1=O (stereo not drawn)
